Assay results pooled from the literature.
Compare with care: the assays were run in different laboratories.
Target: Serine/threonine-protein kinase MARK2 (MARK2, Homo sapiens, UniProt Q7KZI7)

SMILES | observed | mode | method | tested at | endpoint | value
Nc1ncc(-c2nc(N3CCOCC3)nc(N3CCOCC3)n2)c(C(F)F)n1 | binding | – | competition with immobilised ligand | 10 µM | remaining binding | 77%
CC(C)(C)c1cc(C=C(C#N)C#N)cc(Br)c1O | enzyme activity | inhibitor | – | 0.5 µM | remaining activity | 81.6%
C#Cc1n[nH]c2c(-c3cn([C@@H](C)c4ccccc4)c(=O)[nH]c3=O)cc(F)cc12 | enzyme activity | inhibitor | – | 0.1 µM | inhibition | 2%
Cn1cncc1[C@](O)(COc1ccc(C#N)cc1-c1ccc(OC(F)(F)F)cc1)c1ccc(C#N)cc1 | cell-free assay | – | competition with immobilised ligand | 1 µM | remaining binding | 95%
Cn1cc(-c2cccc(N3CCc4c(sc5c4CC(C)(C)C5)C3=O)c2CO)cc(Nc2ccncn2)c1=O | enzyme activity | inhibitor | – | 1 µM | inhibition | 10%
O=c1[nH]c2ccccc2n1C1CCN(Cc2ccc(-c3[nH]c4cc5ncnc5cc4nc3-c3ccccc3)cc2)CC1 | cell-free assay | – | – | 0.5 µM | remaining signal | 92.2%
COc1ncccc1-c1cnn2ccc(N3CCN(C(=O)OC(C)C)CC3)nc12 | binding | – | competition with immobilised ligand | 1 µM | remaining binding | 80%
C#Cc1n[nH]c2c(-c3cn(C(C)c4ccccn4)c(=O)[nH]c3=O)cc(F)cc12 (stereo not shown) | enzyme activity | inhibitor | – | 1 µM | inhibition | 5.8%
Cn1cc(-c2cc(F)cc(N3CCn4c(cc5c4CCCC5)C3=O)c2CO)cc(Nc2ccc(N3CCN(C4COC4)CC3)cn2)c1=O | enzyme activity | inhibitor | – | 0.1 µM | inhibition | 14%
Cc1nn(C)cc1-c1nc2c(N3CCN(Cc4ccc(Cl)cc4)CC3)c(Cl)cnc2[nH]1 | binding | – | competition with immobilised ligand | 1 µM | remaining binding | 93%
